Screening results from PubChem BioAssay.
Most compounds without a hit are left out; they make up all but 12% or so of the library.
RAM inhibit: inhibitors of the yeast RAM network; inhibition, % at 50 µM; S. cerevisiae dse1pr::URA3 reporter, 5-FOA growth OD615, 2 d; analog-sensitive cbk1-as2 kinase mutant strain; 190,000 compounds, 1.8% hits;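 active = inhibition above a set limit, 3 SD over mean compound inhibition, cut at about 8.4% in these data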;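 also: inhibition rescues growth on 5-FOA so higher OD means more RAM inhibition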
Lmaj promast: reduces viability of Leishmania major promastigotes; resazurin fluorescence viability; inhibition, % at 10 µM; 200,000 compounds, 9% hits; in the data active = inhibition above about 50%;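 also: promastigotes grown with compound for 44 hours at 28 °C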
WT yeast gro inh: growth inhibition of WT yeast, mitochondrial fusion screen. mitochondrial fusion phenotypic screen, WT strain. inhibition, % at 10 µM. AID 1362. 190,000 compounds, 2.1% hits; in the data active = inhibition above about 58%; tested in S. cerevisiae
ABCB1 inh: human ABCB1 inhibition, ABCG2 as counter-screen; P08183; CCRF-Adr cells, JC-1 efflux, flow cytometry; inhibition, % at 6.6 µM; 190,000 compounds, 0.067% hits; in the data active = inhibition above about 40%;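 also: higher value means more JC-1 retained so stronger ABCB1 efflux block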
ABCG2 inh: blocks JC-1 efflux by human ABCG2 transporter; inhibition, % at 6.6 µM; IgMXP3 cells, flow cytometry; Q9UNQ0; 190,000 compounds, 0.1% hits;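 active = inhibition above 80%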
Target sequence (Q9UNQ0 whole entry, looked up): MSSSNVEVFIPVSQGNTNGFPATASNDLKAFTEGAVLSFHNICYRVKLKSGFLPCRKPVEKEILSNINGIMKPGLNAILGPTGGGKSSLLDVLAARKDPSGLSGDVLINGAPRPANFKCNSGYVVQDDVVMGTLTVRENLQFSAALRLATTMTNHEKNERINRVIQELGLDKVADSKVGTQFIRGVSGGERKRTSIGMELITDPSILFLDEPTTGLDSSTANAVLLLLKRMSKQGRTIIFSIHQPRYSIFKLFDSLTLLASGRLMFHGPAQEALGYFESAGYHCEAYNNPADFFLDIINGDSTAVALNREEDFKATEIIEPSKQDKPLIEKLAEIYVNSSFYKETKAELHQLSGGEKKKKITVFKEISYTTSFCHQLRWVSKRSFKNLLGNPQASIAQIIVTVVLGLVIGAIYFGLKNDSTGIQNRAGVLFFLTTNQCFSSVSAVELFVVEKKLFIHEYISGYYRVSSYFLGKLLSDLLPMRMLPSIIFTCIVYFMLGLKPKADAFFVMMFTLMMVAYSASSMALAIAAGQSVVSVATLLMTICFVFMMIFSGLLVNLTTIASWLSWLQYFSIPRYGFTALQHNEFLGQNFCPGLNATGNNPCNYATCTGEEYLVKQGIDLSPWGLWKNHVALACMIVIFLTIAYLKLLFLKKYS
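Read-out basis: Efflux inhibition in percent versus controls | Test system: ABCG2 IgMXP3 and barcoded ABCB1 CCRF-Adr cell mix | Quantity: 3 million cells/mL in well | Schedule: 10 min at 25 °C | Control set: Nicardipine as high control, DMSO as low control | Reagent: JC-1 as fluorescent efflux pump substrate | Signal: Flow cytometry of retained JC-1 fluorescence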
Hits are given with their value; . = inactive; / = no result shown.

SMILES | RAM inhibit | Lmaj promast | WT yeast gro inh | ABCB1 inh | ABCG2 inh
O=C(N/N=C\c1ccccn1)c1ccccc1O | . | 69 | . | . | .
CC(=O)N1N=C(c2ccc(C)cc2)CC1c1ccco1 (stereo not given) | . | . | . | . | .
CCCCNC(=O)c1ccccc1NC(=O)CCC | . | . | . | . | .
COc1ccc(CCNC(=O)C(C(=O)c2ccccc2)n2cc(Cl)ccc2=O)cc1OC (stereo not given) | . | 55 | . | / | .
COc1ccc(Cl)cc1C(=O)CSc1nc(N)cc(N)n1 | . | . | . | . | .
CC(=O)Nc1sc2c(c1C(c1cccc(Cl)c1)N1CCN(CCO)CC1)CCCC2 (stereo not given) | . | . | . | . | .
Cc1ccc(S(=O)(=O)CCC(=O)c2ccc(O)cc2O)cc1 | . | 100.5 | . | . | .
O=C(C1CCCCC1)N1CCN=C1SCc1cccc([N+](=O)[O-])c1 | . | . | . | . | .
CN1CCCCc2c1nc1ccccc1c2N (tested in a mixture with another compound) | . | 91.7 | . | . | .
CCOP(=O)(OCC)C(NC(=O)/C=C/c1ccc(OC)cc1)c1ccccc1 (stereo not given) | . | . | . | . | .
CCCN1C/C(=C/c2cccc([N+](=O)[O-])c2)C(=O)/C(=C/c2cccc([N+](=O)[O-])c2)C1 | . | 100.6 | . | . | .
C=CCNC(=S)Nc1sc2c(c1C#N)CCCC2 | . | 57.9 | . | . | .
COc1ccc(N=C2SC(CC(=O)Nc3ccccc3)C(=O)N2Cc2ccccn2)cc1 (stereo not given) | . | . | . | . | .
Cc1ccccc1/C=N/Nc1nc2ccccc2[nH]1 | . | 79 | . | . | .
CC(=O)Nc1ccc(S(=O)(=O)N2CCSC2c2ccccc2Cl)cc1 (stereo not given) | . | 64.0 | . | . | .
Cc1c(CCOC(=O)CC23CC4CC(CC(C4)C2)C3)sc[n+]1Cc1ccccc1 | . | 100 | . | . | .
CC1(C)CC(NC(=O)c2c(N)no[n+]2[O-])CC(C)(C)N1 | . | . | . | . | .
O=C(c1ccc(COc2ccc(Cl)cc2)cc1)N1CCCCC1 | . | . | 59.6 | . | .
CCCCOc1ccc(C(=O)N2CCCCCC2)cc1 | . | . | . | . | .
CC(=O)OC(C(=O)NC1CCCCC1)c1ccc(Cl)c(Cl)c1 (stereo not given) | . | . | . | . | .
N#Cc1c2c(c(NCc3ccco3)n3c1nc1ccccc13)CCC2 | . | . | . | . | .
Clc1ccc(OCCSCc2nc3ccccc3[nH]2)cc1 | . | . | 79 | . | .
CCCCCOc1ccc(C(=O)NC(CCC)C(=O)O)cc1 (stereo not given) | . | . | . | . | .
CCCn1c(/C=C/c2ccccc2)nc2ccccc21 | . | 87.9 | . | . | .
CCOc1ccccc1/C=N/NC(=O)c1cccc(S(=O)(=O)N(CC)CC)c1 | . | . | . | . | .
SMILES | RAM inhibit | Lmaj promast | WT yeast gro inh | ABCB1 inh | ABCG2 inh
COc1ccc(C(=O)N(C)Cc2ccccc2)cc1Br | . | . | . | . | .
CN(C)S(=O)(=O)c1cccc(NC(=O)COC(=O)c2cccn2C)c1 | . | . | . | . | .
O=C(c1ccccc1)c1ccc(OCC(O)CN2CCN(Cc3ccccc3)CC2)cc1 (stereo not given) | . | 95.9 | . | . | .
CN1/C(=C\C(=O)COC(=O)c2ccc([N+](=O)[O-])o2)C(C)(C)c2ccccc21 | . | 81 | 94 | . | .
CC(C)(C)n1nnnc1C(c1ccc(Cl)cc1)N(Cc1cccnc1)Cc1ccco1 (stereo not given) | . | 100.0 | 68.2 | . | .
CC(C(=O)N1CCOCC1)N1C(=O)c2cccc3cccc(c23)C1=O (stereo not given) | . | . | . | . | .
CCOC(=O)Cn1c(S(=O)(=O)Cc2cccc(F)c2)nc(-c2ccccc2)c1-c1ccccc1 | . | 90 | . | . | .
CN(C)CCCN(C(=O)CCOc1ccccc1)c1nc2ccc(F)cc2s1 | . | 93.1 | . | . | .
COc1ccc(C2C3=C(CC(C)(C)CC3=O)Nc3c2c(=O)[nH]c(=O)n3Cc2ccccc2)cc1 (stereo not given) | 9.5 | . | . | . | .
COc1ccc(CCN2CCC(Nc3nc4ccccc4n3Cc3ccc(F)cc3)CC2)cc1 | . | 100 | . | . | .
CCOc1ccccc1N1CCN(Cc2cccc(OC)c2OC)CC1 | . | . | . | . | .
CC1CC(N(C(=O)c2ccco2)c2ccccc2)c2ccccc2N1C(=O)c1ccco1 (stereo not given) | . | 61.5 | . | . | .
CCc1cccc(CC)c1NC(=S)NC(C)c1ccccc1 (stereo not given) | . | . | 60 | . | .
Cc1cccc(NC(=O)c2ccc(COc3cccc4ccccc34)o2)n1 | . | . | . | . | .
CCCNS(=O)(=O)c1ccc(OCC(=O)NCc2ccc3c(c2)OCO3)cc1 | . | . | . | . | .
CCOC(=O)C1(CC2CC2)CCN(Cc2ccc(C(=O)OC)cc2)CC1 | . | 92.2 | . | . | .
COC(=O)C1=C(C)NC(=O)CC1c1cc2c(cc1Br)OCO2 (stereo not given) | . | . | . | . | .
COc1ccc(CC(=O)N2CCN=C2SCc2cccc([N+](=O)[O-])c2)cc1 | . | . | . | . | .
CCC(CC)C(=O)OCC(=O)NC12CC3CC(CC(C3)C1)C2 | . | . | . | . | .
COc1ccc(S(=O)(=O)N(CCc2ccccc2)CC(=O)N/N=C/c2ccc3c(c2)OCO3)cc1 | . | 98.5 | . | . | .
Cc1cc2c(cc1C)CSC(c1ccccc1OC(=O)C(C)(C)C)SC2 | . | . | 64 | . | .
CC(=O)Nc1ccc(S(=O)(=O)NCCC(=O)OCCN2C(=O)c3ccccc3C2=O)cc1 | . | . | 73 | . | .
CCCC(=O)Nc1cccc(Oc2nc(C)cc(C)c2C#N)c1 | . | 51.7 | . | . | .
Cc1ccc(C)c(SCC(=O)NC(=O)NCc2ccccc2)c1 | 11 | . | . | . | .
CCCCOc1ccc(C(=O)OC2CC(C)N(C)CC2C)cc1 (stereo not given) | . | 98 | . | . | .
Cc1cc(=O)[nH]c(SCC(=O)NCCC2=CCCCC2)n1 | . | . | . | . | .
CCCc1cc(=O)oc2cc(OCC(=O)N3CCc4ccccc43)ccc12 | . | . | . | . | .
Cn1c(N2C(=O)CC(Cc3ccccc3)C2=O)nc2ccccc21 (stereo not given) | . | . | . | . | .
Cc1c(C(=O)N2CCc3ccccc32)oc2ccccc12 | . | 81.2 | . | . | .
Cc1cccc(C)c1NC(=O)C1c2cccc[n+]2CC(=O)N1Cc1cccs1 (stereo not given) | . | . | . | . | .
